Data reported in ChEMBL document CHEMBL5058577, “EUbOPEN Chemogenomics Library 2 (Multiplex)” (2022).

Test system: Fibroblast
Assay: Multiplex assay against human fibroblast
Assay type: toxicity, cell-based
Outline: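 Cells were classed with CellPathfinder machine-learning gating, first as Hoechst high-intensity objects or normal cells, then (normal cells) as healthy, pyknosed or fragmented nuclei, and finally (pyknosed cells) as mitotic or apoptotic. Staining of live cells at seeding used Hoechst33342, BioTracker Green Microtubule Cytoskeleton Dye, MitoTracker Red and Annexin V Alexa Fluor 680, with imaging on a CQ1 microscope at 37°C and 5% CO2 after compound addition. Tubulin, mitochondrial-mass and membrane-permeability phenotypes are per cents of healthy-nucleus cells.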

[1] = 12 h, 1 µM, compound concentration 1 uM, replicate 1
[2] = 12 h, 1 µM, compound concentration 1 uM, replicate 2
[3] = 12 h, 10 µM, compound concentration 10 uM, replicate 1
[4] = 12 h, 10 µM, compound concentration 10 uM, replicate 2
[5] = 24 h, 1 µM, compound concentration 1 uM, replicate 1
[6] = 24 h, 1 µM, compound concentration 1 uM, replicate 2
[7] = 24 h, 10 µM, compound concentration 10 uM, replicate 1
[8] = 24 h, 10 µM, compound concentration 10 uM, replicate 2
[9] = 48 h, 1 µM, compound concentration 1 uM, replicate 1
[10] = 48 h, 1 µM, compound concentration 1 uM, replicate 2
[11] = 48 h, 10 µM, compound concentration 10 uM, replicate 1
[12] = 48 h, 10 µM, compound concentration 10 uM, replicate 2

O=C(NCCN1CCC(n2c(=O)[nH]c3cc(Cl)ccc32)CC1)c1ccc(F)cc1 [HALOPEMIDE]
Population Apoptotic (%) [1]: 32%
Population Fragmented Nuclei (%) [1]: 11%
Population Healthy Nuclei (%) [1]: 62%
Population Hoechst High Intensity Objects (%) [1]: 0%
Population Membrane Permeable-Phenotype (%) [1]: 1%
Population Mitochondria Different-Phenotype (%) [1]: 10%
Population Mitotic Cells (%) [1]: 67%
Population Normal (%) [1]: 99%
Population Pyknosed Nuclei (%) [1]: 26%
Population Tubulin-Different-Phenotype (%) [1]: 29%
Total Cell Count [1]: 120
Population Apoptotic (%) [2]: 44%
Population Fragmented Nuclei (%) [2]: 27%
Population Healthy Nuclei (%) [2]: 43%
Population Hoechst High Intensity Objects (%) [2]: 7%
Population Membrane Permeable-Phenotype (%) [2]: 10%
Population Mitochondria Different-Phenotype (%) [2]: 0%
Population Mitotic Cells (%) [2]: 56%
Population Normal (%) [2]: 92%
Population Pyknosed Nuclei (%) [2]: 29%
Population Tubulin-Different-Phenotype (%) [2]: 56%
Total Cell Count [2]: 92
Population Apoptotic (%) [3]: 55%
Population Fragmented Nuclei (%) [3]: 15%
Population Healthy Nuclei (%) [3]: 54%
Population Hoechst High Intensity Objects (%) [3]: 3%
Population Membrane Permeable-Phenotype (%) [3]: 0%
Population Mitochondria Different-Phenotype (%) [3]: 17%
Population Mitotic Cells (%) [3]: 44%
Population Normal (%) [3]: 96%
Population Pyknosed Nuclei (%) [3]: 30%
Population Tubulin-Different-Phenotype (%) [3]: 77%
Total Cell Count [3]: 204
Population Apoptotic (%) [4]: 31%
Population Fragmented Nuclei (%) [4]: 24%
Population Healthy Nuclei (%) [4]: 34%
Population Hoechst High Intensity Objects (%) [4]: 4%
Population Membrane Permeable-Phenotype (%) [4]: 6%
Population Mitochondria Different-Phenotype (%) [4]: 14%
Population Mitotic Cells (%) [4]: 68%
Population Normal (%) [4]: 95%
Population Pyknosed Nuclei (%) [4]: 41%
Population Tubulin-Different-Phenotype (%) [4]: 87%
Total Cell Count [4]: 148
Population Apoptotic (%) [5]: 58%
Population Fragmented Nuclei (%) [5]: 16%
Population Healthy Nuclei (%) [5]: 69%
Population Hoechst High Intensity Objects (%) [5]: 3%
Population Membrane Permeable-Phenotype (%) [5]: 1%
Population Mitochondria Different-Phenotype (%) [5]: 9%
Population Mitotic Cells (%) [5]: 41%
Population Normal (%) [5]: 96%
Population Pyknosed Nuclei (%) [5]: 13%
Population Tubulin-Different-Phenotype (%) [5]: 38%
Total Cell Count [5]: 128
Population Apoptotic (%) [6]: 37%
Population Fragmented Nuclei (%) [6]: 32%
Population Healthy Nuclei (%) [6]: 41%
Population Hoechst High Intensity Objects (%) [6]: 10%
Population Membrane Permeable-Phenotype (%) [6]: 5%
Population Mitochondria Different-Phenotype (%) [6]: 8%
Population Mitotic Cells (%) [6]: 62%
Population Normal (%) [6]: 90%
Population Pyknosed Nuclei (%) [6]: 26%
Population Tubulin-Different-Phenotype (%) [6]: 59%
Total Cell Count [6]: 100
Population Apoptotic (%) [7]: 67%
Population Fragmented Nuclei (%) [7]: 23%
Population Healthy Nuclei (%) [7]: 51%
Population Hoechst High Intensity Objects (%) [7]: 5%
Population Membrane Permeable-Phenotype (%) [7]: 0%
Population Mitochondria Different-Phenotype (%) [7]: 28%
Population Mitotic Cells (%) [7]: 32%
Population Normal (%) [7]: 95%
Population Pyknosed Nuclei (%) [7]: 24%
Population Tubulin-Different-Phenotype (%) [7]: 78%
Total Cell Count [7]: 220
Population Apoptotic (%) [8]: 41%
Population Fragmented Nuclei (%) [8]: 26%
Population Healthy Nuclei (%) [8]: 38%
Population Hoechst High Intensity Objects (%) [8]: 6%
Population Membrane Permeable-Phenotype (%) [8]: 12%
Population Mitochondria Different-Phenotype (%) [8]: 32%
Population Mitotic Cells (%) [8]: 58%
Population Normal (%) [8]: 93%
Population Pyknosed Nuclei (%) [8]: 35%
Population Tubulin-Different-Phenotype (%) [8]: 94%
Total Cell Count [8]: 140
Population Apoptotic (%) [9]: 52%
Population Fragmented Nuclei (%) [9]: 14%
Population Healthy Nuclei (%) [9]: 68%
Population Hoechst High Intensity Objects (%) [9]: 3%
Population Membrane Permeable-Phenotype (%) [9]: 4%
Population Mitochondria Different-Phenotype (%) [9]: 7%
Population Mitotic Cells (%) [9]: 47%
Population Normal (%) [9]: 96%
Population Pyknosed Nuclei (%) [9]: 17%
Population Tubulin-Different-Phenotype (%) [9]: 36%
Total Cell Count [9]: 128
Population Apoptotic (%) [10]: 35%
Population Fragmented Nuclei (%) [10]: 38%
Population Healthy Nuclei (%) [10]: 43%
Population Hoechst High Intensity Objects (%) [10]: 4%
Population Membrane Permeable-Phenotype (%) [10]: 14%
Population Mitochondria Different-Phenotype (%) [10]: 4%
Population Mitotic Cells (%) [10]: 64%
Population Normal (%) [10]: 95%
Population Tubulin-Different-Phenotype (%) [10]: 63%
Total Cell Count [10]: 99
Population Apoptotic (%) [11]: 80%
Population Fragmented Nuclei (%) [11]: 32%
Population Healthy Nuclei (%) [11]: 50%
Population Hoechst High Intensity Objects (%) [11]: 10%
Population Membrane Permeable-Phenotype (%) [11]: 0%
Population Mitochondria Different-Phenotype (%) [11]: 35%
Population Mitotic Cells (%) [11]: 19%
Population Normal (%) [11]: 89%
Population Pyknosed Nuclei (%) [11]: 17%
Population Tubulin-Different-Phenotype (%) [11]: 77%
Total Cell Count [11]: 229
Population Apoptotic (%) [12]: 48%
Population Fragmented Nuclei (%) [12]: 35%
Population Healthy Nuclei (%) [12]: 45%
Population Hoechst High Intensity Objects (%) [12]: 5%
Population Membrane Permeable-Phenotype (%) [12]: 10%
Population Mitochondria Different-Phenotype (%) [12]: 15%
Population Mitotic Cells (%) [12]: 52%
Population Normal (%) [12]: 94%
Population Pyknosed Nuclei (%) [12]: 19%
Population Tubulin-Different-Phenotype (%) [12]: 96%
Total Cell Count [12]: 136
